Several values for one entry are separate records, joined by “and”; a condition that tells them apart may be missing. Equal values may be shown once.
Test system: Fibroblast
Test: Multiplex assay against human fibroblast
Assay type: toxicity, cell-based
Outline: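 With compound added, live cells were imaged on a CQ1 microscope at 37°C and 5% CO2; staining with Hoechst33342, BioTracker Green Microtubule Cytoskeleton Dye, MitoTracker Red and Annexin V Alexa Fluor 680 had been done at seeding. The CellPathfinder machine-learning gating scheme split cells into Hoechst high-intensity objects or normal cells, normal cells into healthy, pyknosed or fragmented nuclei, and pyknosed cells into mitotic or apoptotic. The tubulin, mitochondrial-mass and membrane-permeability phenotypes are per cents of healthy-nucleus cells.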

[1] = 12 h, 1 µM, compound concentration 1 uM
[2] = 12 h, 10 µM, compound concentration 10 uM
[3] = 24 h, 1 µM, compound concentration 1 uM
[4] = 24 h, 10 µM, compound concentration 10 uM
[5] = 48 h, 1 µM, compound concentration 1 uM
[6] = 48 h, 10 µM, compound concentration 10 uM

## O=C(O)c1cc2ccccc2c(Cc2c(O)c(C(=O)O)cc3ccccc23)c1O [PAMOIC ACID]
[1]
  Population Apoptotic (%): 54% and 32%
  Population Fragmented Nuclei (%): 10% and 23%
  Population Healthy Nuclei (%): 81% and 56%
  Population Hoechst High Intensity Objects (%): 2% and 6%
  Population Membrane Permeable-Phenotype (%): 0% and 6%
  Population Mitochondria Different-Phenotype (%): 2% and 8%
  Population Mitotic Cells (%): 45% and 67%
  Population Normal (%): 97% and 93%
  Population Pyknosed Nuclei (%): 7% and 19%
  Population Tubulin-Different-Phenotype (%): 20% and 34%
  Total Cell Count: 147 and 154
[2]
  Population Apoptotic (%): 40% and 37%
  Population Healthy Nuclei (%): 80% and 51%
  Population Hoechst High Intensity Objects (%): 4%
  Population Membrane Permeable-Phenotype (%): 1% and 3%
  Population Mitochondria Different-Phenotype (%): 5% and 3%
  Population Mitotic Cells (%): 60% and 62%
  Population Normal (%): 95%
  Population Pyknosed Nuclei (%): 11% and 24%
  Population Tubulin-Different-Phenotype (%): 23% and 51%
  Total Cell Count: 132 and 156
[3]
  Population Apoptotic (%): 33% and 32%
  Population Fragmented Nuclei (%): 10% and 23%
  Population Healthy Nuclei (%): 86% and 58%
  Population Hoechst High Intensity Objects (%): 3% and 6%
  Population Membrane Permeable-Phenotype (%): 0% and 9%
  Population Mitochondria Different-Phenotype (%): 2% and 11%
  Population Mitotic Cells (%): 66% and 68%
  Population Normal (%): 96% and 93%
  Population Tubulin-Different-Phenotype (%): 17% and 39%
  Total Cell Count: 156 and 147
[4]
  Population Apoptotic (%): 50% and 40%
  Population Healthy Nuclei (%): 77% and 52%
  Population Hoechst High Intensity Objects (%): 2% and 5%
  Population Membrane Permeable-Phenotype (%): 1% and 3%
  Population Mitochondria Different-Phenotype (%): 1% and 5%
  Population Mitotic Cells (%): 50% and 59%
  Population Normal (%): 97% and 94%
  Population Pyknosed Nuclei (%): 13%
  Population Tubulin-Different-Phenotype (%): 20% and 39%
  Total Cell Count: 138 and 170
[5]
  Population Apoptotic (%): 25% and 38%
  Population Fragmented Nuclei (%): 12% and 23%
  Population Healthy Nuclei (%): 79% and 58%
  Population Hoechst High Intensity Objects (%): 4% and 3%
  Population Membrane Permeable-Phenotype (%): 0% and 9%
  Population Mitochondria Different-Phenotype (%): 2% and 8%
  Population Mitotic Cells (%): 75% and 61%
  Population Normal (%): 95% and 96%
  Population Pyknosed Nuclei (%): 8% and 17%
  Population Tubulin-Different-Phenotype (%): 23% and 44%
  Total Cell Count: 155 and 152
[6]
  Population Apoptotic (%): 50% and 60%
  Population Fragmented Nuclei (%): 19% and 32%
  Population Healthy Nuclei (%): 72% and 60%
  Population Hoechst High Intensity Objects (%): 5% and 3%
  Population Membrane Permeable-Phenotype (%): 2% and 3%
  Population Mitochondria Different-Phenotype (%): 5% and 1%
  Population Mitotic Cells (%): 50% and 40%
  Population Normal (%): 94% and 96%
  Population Pyknosed Nuclei (%): 7% and 6%
  Population Tubulin-Different-Phenotype (%): 29% and 28%
  Total Cell Count: 136 and 156

## COCCCN1CCC(NC(=O)c2cc(Cl)c(N)c3c2OCC3)CC1 [PRUCALOPRIDE]
[1]
  Population Apoptotic (%): 33% and 48%
  Population Fragmented Nuclei (%): 20% and 31%
  Population Healthy Nuclei (%): 62% and 48%
  Population Hoechst High Intensity Objects (%): 3% and 4%
  Population Membrane Permeable-Phenotype (%): 0% and 5%
  Population Mitochondria Different-Phenotype (%): 3% and 8%
  Population Mitotic Cells (%): 66% and 52%
  Population Normal (%): 96% and 95%
  Population Pyknosed Nuclei (%): 16% and 20%
  Population Tubulin-Different-Phenotype (%): 30% and 51%
  Total Cell Count: 132 and 130
[2]
  Population Apoptotic (%): 30% and 35%
  Population Fragmented Nuclei (%): 12% and 28%
  Population Healthy Nuclei (%): 66% and 46%
  Population Hoechst High Intensity Objects (%): 0% and 11%
  Population Membrane Permeable-Phenotype (%): 1% and 7%
  Population Mitochondria Different-Phenotype (%): 7% and 3%
  Population Mitotic Cells (%): 70% and 64%
  Population Normal (%): 99% and 88%
  Population Pyknosed Nuclei (%): 20% and 25%
  Population Tubulin-Different-Phenotype (%): 31% and 55%
  Total Cell Count: 144 and 153
[3]
  Population Apoptotic (%): 48% and 72%
  Population Fragmented Nuclei (%): 20% and 36%
  Population Healthy Nuclei (%): 57% and 49%
  Population Hoechst High Intensity Objects (%): 2% and 7%
  Population Membrane Permeable-Phenotype (%): 0% and 7%
  Population Mitochondria Different-Phenotype (%): 3% and 4%
  Population Mitotic Cells (%): 51% and 27%
  Population Normal (%): 97% and 92%
  Population Pyknosed Nuclei (%): 21% and 14%
  Population Tubulin-Different-Phenotype (%): 25% and 50%
  Total Cell Count: 136 and 138
[4]
  Population Apoptotic (%): 63% and 30%
  Population Fragmented Nuclei (%): 10% and 24%
  Population Healthy Nuclei (%): 74% and 57%
  Population Hoechst High Intensity Objects (%): 6% and 5%
  Population Membrane Permeable-Phenotype (%): 1% and 11%
  Population Mitochondria Different-Phenotype (%): 6% and 3%
  Population Mitotic Cells (%): 36% and 69%
  Population Normal (%): 93% and 94%
  Population Pyknosed Nuclei (%): 15% and 18%
  Population Tubulin-Different-Phenotype (%): 30% and 56%
  Total Cell Count: 128 and 148
[5]
  Population Apoptotic (%): 50%
  Population Fragmented Nuclei (%): 25% and 36%
  Population Healthy Nuclei (%): 60% and 49%
  Population Hoechst High Intensity Objects (%): 4% and 2%
  Population Membrane Permeable-Phenotype (%): 2% and 3%
  Population Mitochondria Different-Phenotype (%): 3% and 6%
  Population Mitotic Cells (%): 50%
  Population Normal (%): 95% and 97%
  Population Pyknosed Nuclei (%): 14% and 13%
  Population Tubulin-Different-Phenotype (%): 38% and 53%
  Total Cell Count: 146 and 132
[6]
  Population Apoptotic (%): 64% and 62%
  Population Fragmented Nuclei (%): 22% and 34%
  Population Healthy Nuclei (%): 66% and 48%
  Population Hoechst High Intensity Objects (%): 2% and 6%
  Population Membrane Permeable-Phenotype (%): 1% and 7%
  Population Mitochondria Different-Phenotype (%): 6% and 7%
  Population Mitotic Cells (%): 35% and 37%
  Population Normal (%): 97% and 93%
  Population Pyknosed Nuclei (%): 10% and 17%
  Population Tubulin-Different-Phenotype (%): 38% and 57%
  Total Cell Count: 136 and 146

## c1ccc2nc(N3CCNCC3)ccc2c1 [QUIPAZINE]
[1]
  Population Apoptotic (%): 13.95% and 10%
  Population Fragmented Nuclei (%): 15.05% and 6.28%
  Population Healthy Nuclei (%): 64.08% and 79.23%
  Population Hoechst High Intensity Objects (%): 0%
  Population Membrane Permeable-Phenotype (%): 2.27% and 0.61%
  Population Mitochondria Different-Phenotype (%): 9.09% and 6.71%
  Population Mitotic Cells (%): 86.05% and 90%
  Population Normal (%): 100%
  Population Pyknosed Nuclei (%): 20.87% and 14.49%
  Population Tubulin-Different-Phenotype (%): 9.09% and 19.51%
  Total Cell Count: 206 and 207
[2]
  Population Fragmented Nuclei (%): 10.34% and 8.29%
  Population Healthy Nuclei (%): 70.94% and 74.63%
  Population Hoechst High Intensity Objects (%): 0%
  Population Membrane Permeable-Phenotype (%): 3.47% and 5.23%
  Population Mitotic Cells (%): 94.74% and 74.29%
  Population Normal (%): 100%
  Population Pyknosed Nuclei (%): 18.72% and 17.07%
  Population Tubulin-Different-Phenotype (%): 13.19% and 23.53%
  Total Cell Count: 203 and 205
[3]
  Population Apoptotic (%): 15.79% and 12%
  Population Fragmented Nuclei (%): 7.37% and 6.28%
  Population Healthy Nuclei (%): 75.12% and 82.51%
  Population Hoechst High Intensity Objects (%): 0%
  Population Membrane Permeable-Phenotype (%): 4.91% and 2.72%
  Population Mitochondria Different-Phenotype (%): 6.75% and 7.61%
  Population Mitotic Cells (%): 84.21% and 88%
  Population Normal (%): 100%
  Population Pyknosed Nuclei (%): 17.51% and 11.21%
  Population Tubulin-Different-Phenotype (%): 11.04% and 17.93%
  Total Cell Count: 217 and 223
[4]
  Population Apoptotic (%): 17.65% and 35.71%
  Population Fragmented Nuclei (%): 10.5% and 7.62%
  Population Healthy Nuclei (%): 73.97% and 79.82%
  Population Hoechst High Intensity Objects (%): 0%
  Population Membrane Permeable-Phenotype (%): 3.7% and 3.37%
  Population Mitochondria Different-Phenotype (%): 3.09% and 6.74%
  Population Mitotic Cells (%): 82.35% and 64.29%
  Population Normal (%): 100%
  Population Pyknosed Nuclei (%): 15.53% and 12.56%
  Population Tubulin-Different-Phenotype (%): 16.05% and 25.84%
  Total Cell Count: 219 and 223
[5]
  Population Apoptotic (%): 57.14% and 58.33%
  Population Fragmented Nuclei (%): 12.6% and 5.91%
  Population Healthy Nuclei (%): 82.06% and 88.64%
  Population Hoechst High Intensity Objects (%): 0%
  Population Membrane Permeable-Phenotype (%): 2.33% and 4.1%
  Population Mitotic Cells (%): 42.86% and 41.67%
  Population Normal (%): 100%
  Population Pyknosed Nuclei (%): 5.34% and 5.45%
  Population Tubulin-Different-Phenotype (%): 4.19% and 11.79%
  Total Cell Count: 262 and 220
[6]
  Population Apoptotic (%): 35.71% and 45%
  Population Fragmented Nuclei (%): 10.74% and 6.5%
  Population Healthy Nuclei (%): 84.07% and 85.37%
  Population Hoechst High Intensity Objects (%): 0%
  Population Membrane Permeable-Phenotype (%): 1.32% and 4.76%
  Population Mitochondria Different-Phenotype (%): 6.61% and 0.48%
  Population Mitotic Cells (%): 64.29% and 55%
  Population Normal (%): 100%
  Population Pyknosed Nuclei (%): 5.19% and 8.13%
  Total Cell Count: 270 and 246

## CCC(=O)N1CCN(c2ccc(-n3c(=O)ccc4cnc5ccc(-c6cnc7ccccc7c6)cc5c43)cc2C(F)(F)F)CC1 [TORIN1]
[2]
  Population Healthy Nuclei (%): 60% and 44%
  Population Membrane Permeable-Phenotype (%): 1%
  Population Mitochondria Different-Phenotype (%): 5% and 0%
  Population Mitotic Cells (%): 72% and 65%
  Population Normal (%): 94% and 90%
  Population Tubulin-Different-Phenotype (%): 62% and 64%
  Total Cell Count: 155 and 131
[4]
  Population Healthy Nuclei (%): 57%
  Population Membrane Permeable-Phenotype (%): 0%
  Population Mitochondria Different-Phenotype (%): 10% and 5%
  Population Mitotic Cells (%): 66% and 56%
  Population Normal (%): 96% and 93%
  Population Tubulin-Different-Phenotype (%): 62% and 59%
  Total Cell Count: 137 and 128
[6]
  Population Apoptotic (%): 80%
  Population Healthy Nuclei (%): 72% and 62%
  Population Membrane Permeable-Phenotype (%): 0% and 8%
  Population Mitotic Cells (%): 20% and 46%
  Population Normal (%): 96% and 95%
  Population Pyknosed Nuclei (%): 10%
  Population Tubulin-Different-Phenotype (%): 67% and 61%
  Total Cell Count: 127 and 136
